Screening data as filed in PubChem.
The list is not random: actives were taken first. Their share in the collection is about 5.2%.
ALR inh – inhibitors of human ALR sulfhydryl oxidase, primary screen, biochemical, H2O2 detection, HRP-luminol luminescence, single point. FAD-linked sulfhydryl oxidase ALR (Homo sapiens), P55789. purified ALR, DTT oxidation. inhibition, % (test concentration not listed). 290,000 tested, 3.8% active;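 active means mean replicate inhibition above about 79%, with every replicate also reaching it, limit read from the data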
Target sequence (P55789 whole entry, looked up): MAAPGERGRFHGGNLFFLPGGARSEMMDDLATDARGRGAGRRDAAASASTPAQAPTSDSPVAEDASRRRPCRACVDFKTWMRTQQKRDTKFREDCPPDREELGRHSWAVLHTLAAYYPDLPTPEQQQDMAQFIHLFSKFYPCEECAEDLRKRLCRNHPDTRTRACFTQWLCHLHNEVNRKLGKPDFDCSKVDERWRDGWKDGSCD
NS3 helicase inh – inhibitors of HCV NS3 helicase, primary screen, biochemical, Cy5 molecular beacon fluorescence. NS3 helicase DNA unwinding. inhibition, % at 10.9 µM. 290,000 tested, 0.56% active. AID 1800, 2009;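 active means inhibition above the mean of all tested compounds plus 3 SD, set per campaign, cut at about 35% in these data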;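 further: 0% = DMSO wells and 100% = thioflavine S control wells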
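Material: hepatitis C virus NS3 helicase domain fragment enzyme; measured by: Cy5 fluorescence, 0 and 60 min reads; control set: DMSO and thioflavine S; incubation: 60 min unwinding reaction at 25 °C after ATP addition; read-out basis: % inhibition from 60/0 min fluorescence ratio, DMSO 0%, thioflavine S 100%; repeats: singlicate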
PfM18AAP inh – PfM18AAP inhibitors, malaria aminopeptidase, primary screen, biochemical, QFRET, recombinant enzyme. M18 aspartyl aminopeptidase (Plasmodium falciparum 3D7). H-Glu-NHMec fluorogenic cleavage. AID 1822, 2009. inhibition, % at 7.35 µM. 290,000 tested, 1.2% active;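 active means inhibition above the campaign mean inhibition over all tested compounds plus 3 SD, cut at about 28% in these data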;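 further: 0% = plate median of test compound wells and 100% = 2 mM ZnCl2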
ZTA counter – blocks Epstein-Barr virus ZTA, an EBNA-1 counter-screen; inhibition, % at 11 µM; P03206; 320,000 tested, 0.15% active; ZTA-DNA binding, fluorescence polarization; in the data active means inhibition above about 33%
Target sequence (P03206 whole entry, looked up): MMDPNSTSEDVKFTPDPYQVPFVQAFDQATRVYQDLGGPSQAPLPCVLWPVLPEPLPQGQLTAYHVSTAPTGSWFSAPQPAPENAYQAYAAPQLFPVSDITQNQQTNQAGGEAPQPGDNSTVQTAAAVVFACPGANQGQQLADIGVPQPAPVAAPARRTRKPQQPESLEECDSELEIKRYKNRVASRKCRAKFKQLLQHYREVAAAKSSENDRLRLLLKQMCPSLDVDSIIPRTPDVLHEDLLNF
HCV core dimer – inhibitors of HCV core protein dimerization, primary screen, biochemical, TR-FRET, high-throughput; 300,000 tested, 0.33% active; TR-FRET GST/Flag-core106 dimerization, 1536-well; inhibition, % at 5 µM; AID 1899, 2009;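 active means inhibition above the mean of all tested compounds plus 3 SD, set per screening campaign, cut at about 45% in these data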
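System – GST-tagged and Flag-tagged HCV core protein residues 1-106 · Repeats – one well for each compound · Technique – TR-FRET 671 and 617 nm emission · Doses – one concentration, 5 µM, in 0.5% DMSO · Times – 4 h, 22.5 °C incubation · Also added – Eu donor and XL665 acceptor anti-tag antibodies · Measure – percent inhibition of core106 dimerization signal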
EBNA-1 inhibitor – EBNA-1 DNA-binding inhibitors, primary screen, biochemical, fluorescence polarization | inhibition, % at 14.8 µM | 300,000 tested, 0.34% active; in the data active means inhibition above about 28%
The depositor's hits bear a star; ? = inconclusive; . = not tested or not shown.

SMILES | ALR inh | NS3 helicase inh | PfM18AAP inh | ZTA counter | HCV core dimer | EBNA-1 inhibitor
N#CC1=C(N)OC2=C(CC/C2=C\c2ccc(F)cc2)C1c1ccc(F)cc1 (stereo not drawn) | 3 | 23 | 2 | 9 | 52* | 5
Oc1ccc(/C=N/Nc2cc(N3CCOCC3)nc(N3CCOCC3)n2)cc1O | 99* | 2 | 56* | 11 | -19 | -2
N#Cc1c(NC(=O)CCC(=O)O)sc2c1CCCC2 | 16 | -1 | 4 | -4 | -1 | -1
O=S(=O)(Nc1ccc(O)c(Sc2nc3ccccc3s2)c1)c1ccc(F)cc1 | ? | -7 | -9 | -29 | -9 | 5
N#Cc1cc(N)ccc1Sc1ccc(Cl)cc1 | 21 | -9 | -6 | -4 | -13 | 5
O=C(Cn1cccc1C(=O)c1ccccc1)NCc1ccc(Cl)cc1 | 97* | 11 | -6 | -10 | -2 | -4
O=C(NCCN1CCOCC1)NC1(C(F)(F)F)Oc2ccccc2O1 | . | 5 | 72* | -6 | -6 | -8
CC(C)C1Nc2ccc(C(=O)NCc3ccco3)cc2NC1=O (stereo not drawn) | -20 | 8 | 30* | 10 | 5 | 1
O=C(NC(=S)NCc1ccccc1)c1cccs1 | 37 | -4 | -4 | -25 | -1 | -1
CCCSc1nn2c(=O)c3ccccc3nc2s1 | . | -4 | -5 | -10 | 6 | -4
Cc1onc(-c2ccccc2)c1C(=O)Nc1nnc(CC(C)(C)C)s1 | 4 | -6 | -5 | -3 | 0 | -14
CC1CCC2(CC1)Nc1ccccc1C(=O)N2c1ccccc1 (stereo not drawn) | -2 | 7 | 7 | 9 | 1 | -2
COc1ccc(-c2[nH]c(-c3ccc4c(c3)OCO4)nc2-c2ccccc2)cc1 | . | -30 | -2 | -7 | -1 | 2
N#Cc1c(NC(=O)CN2CCOCC2)oc(-c2ccccc2)c1-c1ccccc1 | 99* | -9 | 8 | 6 | -1 | 6
c1c2c(cc3sc(N4CCOCC4)nc13)OCO2 | 97* | -2 | -15 | -8 | -9 | -5
CCn1cc(S(=O)(=O)Nc2cccnc2)cn1 | -19 | -12 | -3 | 4 | 5 | 3
Clc1ccc2oc3c(Cl)ncnc3c2c1 | 0 | -12 | 3 | -15 | 4 | -16
CC(C)(CO)NS(=O)(=O)c1ccc2c(c1)Cc1cc(S(=O)(=O)NC(C)(C)CO)ccc1-2 | 33 | 0 | 1 | 9 | -1 | 2
O=C(O)c1ccc(Oc2ccc(S(=O)(=O)c3ccc(C(=O)O)c(C(=O)O)c3)cc2)cc1 | -35 | 5 | -13 | . | . | .
CC(C)(C)CC(C)(C)NC(=O)CSCC(=O)Nc1ccc2ccccc2c1 | 99* | -3 | 0 | -12 | -6 | -3
Cc1ccc(-c2cc(C(=O)NC3=NCCS3)c3cc(Br)ccc3n2)o1 | . | 19 | 0 | 2 | 51* | 0
CC(=O)Nc1ccc(CN2CCCN(C)CC2)cc1 | -6 | 3 | -7 | 8 | 3 | 12
COc1ccc(CN2C(=O)c3cccnc3C2=O)cc1S(=O)(=O)NC(C)C | -2 | -8 | -1 | 3 | 0 | 2
O=C(CSC1=NCCN1)Nc1cccc([N+](=O)[O-])c1 | 99* | 6 | 18 | 0 | -1 | 2
O=C(NCc1ccco1)C1CCCN1C(=O)Nc1ccc(Br)cc1 (stereo not drawn) | . | -4 | 3 | . | . | .
CCCCn1c(NCc2ccc(N(C)C)cc2)nc2ccccc21 | 88* | -36 | 10 | 8 | -4 | -6
CS(=O)(=O)c1ccc(C(=O)OCC(=O)NC(=O)Cc2ccccc2)cc1 | -9 | . | . | 7 | -1 | 4
